pEC50, pIC50: −log10 of the molar value. Activity calls are given as the source filed them. No cut-off for these calls is given here.
Columns and labels:
DG-75 [1] = test: Antiproliferative activity against human DG75 cells after 24 hrs Alamar blue assay; type: functional, cell-based; conditions: DG-75, 24 h
Summary of the method: (§1)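 Alamar Blue viability: 1-5x10^4 cells/well treated 24 h, then Alamar Blue (pre-warmed) 4-6 h at 37 °C in the dark. Fluorescence read at 590 nm (excitation 544 nm), background of medium plus dye subtracted, untreated cells = 100% viability. Miconazole 10 µM as cell-death control. Range 1 µM-1 mM, triplicate on two independent days. pEC50 from non-linear sigmoidal regression.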

[2] = Antiproliferative activity against human chemosensitive MUTU-I cells after 24 hrs Alamar blue assay; type: functional, cell-based; summary of the method: as §1
SH-SY5Y [3] = test: Antiproliferative activity against human SH-SY5Y cells after 24 hrs Alamar blue assay; type: functional, cell-based; summary of the method: as §1
[4] = target: T1, Sodium-dependent serotonin transporter (Homo sapiens, UniProt P31645); conditions: HEK293, at 100 µM
Target sequence in this assay (P31645 whole entry, looked up): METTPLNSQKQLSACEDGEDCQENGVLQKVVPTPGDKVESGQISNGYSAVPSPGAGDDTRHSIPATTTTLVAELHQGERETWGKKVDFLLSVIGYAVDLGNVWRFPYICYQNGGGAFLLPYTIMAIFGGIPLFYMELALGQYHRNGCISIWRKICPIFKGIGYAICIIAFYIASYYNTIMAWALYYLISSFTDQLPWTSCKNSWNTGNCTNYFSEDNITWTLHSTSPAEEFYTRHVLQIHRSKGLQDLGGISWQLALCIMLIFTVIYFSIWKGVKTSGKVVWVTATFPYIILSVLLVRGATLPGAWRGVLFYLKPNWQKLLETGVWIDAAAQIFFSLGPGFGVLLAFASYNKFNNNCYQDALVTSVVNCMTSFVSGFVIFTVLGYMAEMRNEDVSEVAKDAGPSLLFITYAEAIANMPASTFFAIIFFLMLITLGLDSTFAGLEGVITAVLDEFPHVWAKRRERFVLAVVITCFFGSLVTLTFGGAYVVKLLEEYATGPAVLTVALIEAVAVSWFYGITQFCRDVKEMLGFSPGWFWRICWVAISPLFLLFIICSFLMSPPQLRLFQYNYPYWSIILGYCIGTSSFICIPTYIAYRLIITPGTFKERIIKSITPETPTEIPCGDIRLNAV

[5] = target: T1, Sodium-dependent serotonin transporter; conditions: HEK293, at 1 µM
Target sequence in this assay (P31645 whole entry, looked up): as above

SH-SY5Y [6] = test: Cytotoxicity against human SH-SY5Y cells expressing human SERT assessed as decrease in cell viability after 48 hrs neutral red dye assay; type: functional, cell-based
HEK293 [7] = test: Cytotoxicity against human HEK293 cells expressing human SERT assessed as decrease in cell viability after 48 hrs neutral red dye assay; type: functional, cell-based; conditions: HEK293, 48 h
Summary of the method: (§2)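 5x10^4 cells/well grown to sub-confluence (24-36 h), then exposed to compound 48 h. Neutral red dye 3+1 h, solubilised in 50% ethanol/1% acetic acid, absorbance 540 nm (690 nm background). Viability as percent of vehicle-treated cells; pEC50 by non-linear sigmoidal regression over 4 concentrations, triplicate on two independent days. Controls 30 mM sodium azide, 2% Triton-X. HEK293-hSERT cells kept in Geneticin, used up to 30 passages.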

DG-75 [8] = test: Cytotoxicity against human chemoresistant DG75 cells expressing SERT assessed as decrease in cell viability 10 or 50 uM after 72 hrs Alamar blue assay; type: functional, cell-based; conditions: DG-75, 72 h
Summary of the method: (§3)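 1-5x10^4 cells/200 µl given 10 or 50 µM for 24 h (MUTU-I, MDA-MB231, PBMC) or […]. Alamar Blue at 37 °C in the dark 4-6 h, then fluorescence read with 544/590 nm. Media-only background subtracted; untreated cells set as 100% viability. Mean of six points (triplicate, two independent days). PBMCs from a healthy donor, isolated by ficoll density separation.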

HEK293 [9] = test: Cytotoxicity against human HEK293 cells assessed as decrease in cell viability after 48 hrs neutral red dye assay; type: functional, cell-based; conditions: HEK293, 48 h; summary of the method: as §2
Tubulin (Homo sapiens) = Tubulin (Homo sapiens) (UniProt P68371+Q9H4B7+P0DPH7+P68366+Q13509+Q71U36+P04350+Q3ZCM7+P07437+P68363+Q9BQE3+Q6PEY2+Q13885+Q9BVA1+Q9BUF5); test: Inhibition of tubulin polymerisation in human chemosensitive MUTU-I cells after 30 mins; type: cell-based
MUTU-I [10] = test: Induction of apoptosis in human chemosensitive MUTU-I cells assessed as accumulation at G2/M phase after 2 to 8 hrs by propidium iodide FACS analysis relative to taxol; type: functional, cell-based
Summary of the method: (§4)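 750,000 MUTU-I cells per sample treated for the stated time, then harvested (300 ×g, 5 min), washed in ice-cold PBS and fixed overnight at 4 °C in 70% ethanol. Stained with RNase A and propidium iodide, 30 min at 37 °C in the dark. Flow cytometry counted 10,000 gated cells for cell-cycle phases. Taxol 10 µM as positive control.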

MUTU-I [11] = test: Induction of apoptosis in human chemosensitive MUTU-I cells assessed as chromatin condensation and membrane bledding at 10 uM after 8 hrs; type: functional, cell-based
Summary of the method: (§5)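 Cells at 3x10^5 cells/mL exposed for 4 h or 8 h. 150 µl aliquots were cytocentrifuged onto slides (500 ×g, 2 min), air-dried, methanol-fixed, and stained with eosin Y and methylene blue. Morphology was examined by light microscopy at 60x.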

MUTU-I [12] = test: Induction of apoptosis in human chemosensitive MUTU-I cells assessed as induction of PARP cleavage at 10 uM after 8 hrs; type: functional, cell-based
Summary of the method: (§6)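 PARP cleavage by Western blot: 5x10^6 cells pelleted (500 ×g, 5 min), washed, and lysed in Laemmli buffer with protease inhibitors. Lysates run on 8% SDS-PAGE, transferred to PVDF, and probed with anti-PARP detecting full-length 113 kDa and cleaved 85 kDa forms. HRP secondary antibody, chemiluminescence detection.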

[13] = target: T2, Tyrosine-protein phosphatase non-receptor type 1 (Homo sapiens) (UniProt P18031); test: Inhibition of human recombinant PTP1B in chemosensitive MUTU-I cells after 30 mins; type: cell-based
T2 sequence (whole entry): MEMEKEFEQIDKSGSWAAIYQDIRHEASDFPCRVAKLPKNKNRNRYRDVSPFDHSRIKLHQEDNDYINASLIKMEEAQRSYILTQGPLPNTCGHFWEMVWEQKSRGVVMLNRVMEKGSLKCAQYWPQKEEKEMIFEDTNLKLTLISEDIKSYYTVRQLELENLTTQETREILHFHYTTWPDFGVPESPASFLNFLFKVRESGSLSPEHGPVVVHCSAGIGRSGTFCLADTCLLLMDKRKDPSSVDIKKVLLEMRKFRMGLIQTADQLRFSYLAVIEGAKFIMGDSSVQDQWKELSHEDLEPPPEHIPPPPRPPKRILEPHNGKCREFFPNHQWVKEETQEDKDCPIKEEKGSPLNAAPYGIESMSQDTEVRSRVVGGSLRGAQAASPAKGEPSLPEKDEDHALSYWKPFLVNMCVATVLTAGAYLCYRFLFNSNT
Summary of the method: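 Recombinant PTP1B expressed in E. coli, incubated with compound and a phosphopeptide substrate for 30 min at 30 °C. Released phosphate detected by malachite green at 620 nm and quantified against a phosphate standard curve. Suramin as positive control.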

[14] = Induction of apoptosis in human chemosensitive MUTU-I cells assessed as accumulation at pre-G1 phase at 10 uM by propidium iodide FACS analysis; type: functional; summary of the method: as §4
MUTU-I [15] = test: Induction of apoptosis in human chemosensitive MUTU-I cells assessed as caspase 3/7 activation at 10 uM after 4 hrs; type: functional, cell-based
MUTU-I [16] = test: Induction of apoptosis in human chemosensitive MUTU-I cells assessed as chromatin condensation and membrane bledding at 10 uM after 4 hrs; type: functional, cell-based; summary of the method: as §5
MUTU-I [17] = test: Induction of apoptosis in human chemosensitive MUTU-I cells assessed as caspase 3/7 activation at 10 uM after 5 hrs; type: functional, cell-based
Summary of the method: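 Caspase 3/7 activity by homogeneous fluorogenic kit: 0.5x10^5 cells exposed to compound (10 µM) for 5 h, then 100 µl Z-DEVD-R110 substrate added. After 2 h, cleaved substrate measured at 521 nm (excitation 499 nm).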

MUTU-I [18] = test: Induction of apoptosis in human chemosensitive MUTU-I cells assessed as induction of PARP cleavage at 10 uM after 4 hrs; type: functional, cell-based; summary of the method: as §6
[19] = target: T1, Sodium-dependent serotonin transporter; test: Inhibition of [3H]-serotonin reuptake at human SERT expressed in HEK293 cells after 15 to 20 mins by fluorescence neurotransmitter transporter assay; type: cell-based
Target sequence in this assay (P31645 whole entry): as the sequence (P31645 whole entry, looked up) above

PBMC = test: Cytotoxicity against human PBMC cells assessed as decrease in cell viability 10 or 50 uM after 24 hrs Alamar blue assay; type: cell-based; summary of the method: as §3

ON=C(Cc1ccc2c(c1)OCO2)Cc1ccc2c(c1)OCO2
pEC50 (DG-75 [1]): 4.30
pEC50 [2]: 4.60
pEC50 (SH-SY5Y [3]): 4.20

COc1ccc(CC(N)Cc2ccc(OC)cc2)cc1
inhibition [4]: 65%
pEC50 (DG-75 [1]): 3.40
inhibition [5]: 11%
pEC50 (SH-SY5Y [6]): 4.70
pEC50 (HEK293 [7]): 4.60
pEC50 (DG-75 [8]): 4.70
pEC50 [2]: 3.10
pEC50 (HEK293 [9]): 4.50
pEC50 (SH-SY5Y [3]): 4.70

O=[N+]([O-])/C(=C\c1ccc(Cl)cc1)Cc1ccc(Cl)cc1Cl
pEC50 (DG-75 [1]): 5.50
pEC50 [2]: 5.50
pEC50 (SH-SY5Y [3]): 4.60

COc1ccc(/C=C(/Cc2ccc(OC)cc2)[N+](=O)[O-])cc1
inhibition [4]: 10%
inhibition (Tubulin (Homo sapiens)): inactive
pEC50 (DG-75 [1]): 4.90
Activity (MUTU-I [10]): Active
Activity (MUTU-I [11]): Active
inhibition [5]: 25%
Activity (MUTU-I [12]): Active
inhibition [13]: inactive
Activity [14]: 32%
Activity (MUTU-I [15]): Active
Activity (MUTU-I [16]): Active
pEC50 [2]: 5.60
Activity (MUTU-I [17]): Active
Activity (MUTU-I [18]): Active
pEC50 (SH-SY5Y [3]): 4.90

CN(C)CCCC1(c2ccc(F)cc2)OCc2cc(C#N)ccc21 (configuration not stated) [CITALOPRAM]
pEC50 (SH-SY5Y [6]): 4.60
pEC50 (DG-75 [8]): 4.90
pEC50 (HEK293 [9]): 4.80

CSc1ccc(CC(Cc2ccc(SC)cc2)NC(C)=O)cc1
inhibition [4]: 28%
pEC50 (DG-75 [1]): 3.40
inhibition [5]: 0%
pEC50 (SH-SY5Y [6]): 2.40
pEC50 (HEK293 [7]): 4.40
pEC50 (DG-75 [8]): 2.40
pEC50 [2]: 3.80
pEC50 (SH-SY5Y [3]): 1.80

CNC(C)Cc1ccc2c(c1)OCO2 (configuration not stated) [MIDOMAFETAMINE]
pEC50 (SH-SY5Y [6]): < 2.00
pIC50 [19]: 5.96
pEC50 (HEK293 [7]): 3.30
pEC50 (DG-75 [8]): 4.50
pEC50 (HEK293 [9]): 3.60

O=[N+]([O-])/C(=C\c1ccc2c(c1)OCO2)Cc1ccc2c(c1)OCO2
inhibition [4]: 36%
inhibition (Tubulin (Homo sapiens)): inactive
pEC50 (DG-75 [1]): 4.30
Activity (MUTU-I [10]): Active
Activity (MUTU-I [11]): Active
inhibition [5]: 15%
pEC50 (SH-SY5Y [6]): 4.80
Activity (MUTU-I [12]): Active
pEC50 (HEK293 [7]): 4.90
inhibition [13]: inactive
Activity [14]: 30%
Activity (MUTU-I [15]): Active
Activity (MUTU-I [16]): Active
pEC50 (DG-75 [8]): 6.00
pEC50 [2]: 5.50
pEC50 (HEK293 [9]): 5.10
Activity (MUTU-I [17]): Active
Activity (MUTU-I [18]): Active
pEC50 (SH-SY5Y [3]): 4.50

CSc1ccc(CC(N)Cc2ccc(SC)cc2)cc1
inhibition [4]: 98%
pEC50 (DG-75 [1]): 4.60
inhibition [5]: 50%
pEC50 (SH-SY5Y [6]): 4.70
pIC50 [19]: 5.60
pEC50 (HEK293 [7]): 4.50
pEC50 (DG-75 [8]): 4.60
pEC50 [2]: 4.90
Activity (PBMC): Toxic
pEC50 (HEK293 [9]): 4.70
pEC50 (SH-SY5Y [3]): 4.90

CCNC(Cc1ccc(SC)cc1)Cc1ccc(SC)cc1
inhibition [4]: 92%
inhibition [5]: 31%
pEC50 (SH-SY5Y [6]): 4.80
pIC50 [19]: 5.66
pEC50 (HEK293 [7]): 4.60
pEC50 (DG-75 [8]): 4.90
pEC50 (HEK293 [9]): 2.90

CC(=O)NC(Cc1ccc2c(c1)OCO2)Cc1ccc2c(c1)OCO2
pEC50 (SH-SY5Y [6]): < 2.00
pEC50 (HEK293 [7]): < 2.00
pEC50 (DG-75 [8]): 2.90
pEC50 (HEK293 [9]): 2.40

From ChEMBL document CHEMBL1671778, “Synthesis and serotonin transporter activity of 1,3-bis(aryl)-2-nitro-1-propenes as a new class of anticancer agents” (Bioorg Med Chem, 2011)
